NadD inh: inhibitors of Staphylococcus aureus NadD. purified NadD enzyme, colorimetric absorbance read-out. inhibition, % at 20 µM. hit rate 0.78% among 360,000; in the data active = inhibition above about 26%
Pemphigus Ab inh: blocks pemphigus antibody binding to human desmoglein-3. P32926. AID 588358. hit rate 0.48% among 310,000. binding (percent of control), % at 10 µM. DSG3-coupled beads, scFv-anti-DSG3-GFP binding, flow cytometry; hits give low values;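 active = binding more than 3 SD below its plate's average and above zero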;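 note: hits lower antibody fragment binding to DSG3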
Rce1 inh: blocks yeast Ras-converting enzyme. Q03530. yeast membranes, quenched prenylated peptide cleavage fluorescence. calls only. hit rate 0.27% among 290,000;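 active = fall in fluorescence gain of 50% or more versus controls, with final raw signal at or below 3038400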;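 note: plate controls were neutral control wells for no effect and wells lacking membranes for full effect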
core dimer inh: HCV core protein dimerization inhibition | TR-FRET GST/Flag-core106 dimerization, 1536-well | inhibition, % at 5 µM | hit rate 0.33% among 300,000 | AID 1899;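 active = inhibition above the mean of all tested compounds plus 3 SD, set per screening campaign, cut at about 45% in these data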
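test system = GST/Flag-tagged HCV core106 proteins | probe or stimulus = Eu donor and XL665 acceptor anti-tag antibodies | times = compound-protein-antibody incubation 4 h at 22.5 °C | signal = TR-FRET, excitation 340 nm, emission 617 and 671 nm | measure = percent inhibition of core106 dimerization signal | controls = wells lacking GST-core106 and wells with excess unlabelled core106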
Tb MetRS inh: Trypanosoma brucei MetRS inhibition; inhibition, % at 11.9 µM; hit rate 0.4% among 360,000; purified T. brucei MetRS, ATP depletion, Kinase-Glo luminescence;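 active = inhibition above a per-plate cutoff of the control wells' mean inhibition plus 3 SD, cut at about 5.5% in these data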;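 note: 0% = DMSO wells median and 100% = median of wells with control inhibitor compound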
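Measured by: Kinase-Glo luciferase luminescence reporting remaining unconsumed ATP. Material: purified T. brucei MetRS enzyme. Doses: 11.9 µM compound single dose, 0.9% DMSO. Medium: HEPES buffer containing pyrophosphatase, BSA, spermine, DTT. Times: 15 min preincubation, 2 h reaction, all 25 °C. Reagent: methionine, ATP and bulk E. coli tRNA.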
NadD inh conf: NadD (S. aureus) inhibition, single concentration confirmation; shares compounds with NadD inh; purified S. aureus NadD, colorimetric enzyme assay; inhibition, % at 20 µM; hit rate 13% among 2,000; AID 624309; in the data active = inhibition mostly above about 42%, no sharp cut-off; inactive = mostly below about 42%
Active calls of the source: *; i = inactive; ? = inconclusive; . = no result shown. This is a sample that favours compounds with a hit; in the whole collection about 1.9% have one here.

SMILES	NadD inh	Pemphigus Ab inh	Rce1 inh	core dimer inh	Tb MetRS inh	NadD inh conf
O=c1c2[nH]c3ccccc3c2ncn1CCCn1ccnc1	-1.8	103.5	i	-4.8	-0.2	.
CC(C)N1CCC(N2CCN(C/C=C/c3ccc(F)cc3)CC2CCO)CC1 (configuration not stated)	4.0	90.1	i	4.3	-0.4	.
CCn1c2ccccc2c2cc(NC(C)=O)ccc21	2.4	?	i	-7.5	-1.1	.
Cc1cc[n+](CC(=O)c2ccc(NC(=O)c3ccccc3)cc2)c2ccccc12	36.9*	108.8	i	0.5	-0.4	-15.8
Cc1cc[n+]2cc(-c3cccc([N+](=O)[O-])c3)c(-c3cccc([N+](=O)[O-])c3)cc2c1	31.5*	116.8	i	5.4	0.2	6.3
O=C(Cc1ccccc1)N/N=C/c1ccc(-c2ccc([N+](=O)[O-])cc2)o1	0.3	93.0	i	-9.8	-0.6	.
CCOC(=O)c1ccc(NC(=O)C2C3CCC(C3)C2C(=O)O)cc1 (configuration not stated)	-2.4	97.6	i	3.9	0.5	.
CC(C)C[C@@H](CN1CCC[C@@H]1CN1C(=S)NC[C@@H]1Cc1ccc(O)cc1)N1C[C@H](Cc2ccc(O)cc2)N(CCc2ccccc2)C1=S	39.7*	.	.	.	-1.5	27.8
O=S(=O)(NCCOc1ccc(F)cc1)c1ccc2c(c1)OCCO2	-1.1	96.4	i	6.9	-0.7	.
Cc1ccc(CN(C)C(=O)CC2C(=O)NCCN2CC2CCCCC2)cc1 (configuration not stated)	-5.9	94.9	i	1.9	-0.6	.
CCc1ccc(NC(=O)CCc2nc3sc4c(c3c(=O)[nH]2)CCCC4)cc1	9.4	95.1	i	23.4	0.0	.
Cc1ccc(OCCNC(=O)CNC(=O)c2ccc(Cl)c([N+](=O)[O-])c2)cc1	-5.0	98.5	.	.	0.0	.
C/C(CC1CC(COCC(C)C)OC1=O)=N\Nc1nc(-c2ccccc2)cs1 (configuration not stated)	28.2*	97.4	i	33.5	0.1	12.7
O=C(NCc1cccc(OC(F)(F)F)c1)c1cccc2c1C(=O)c1ccc(-c3ccc(F)cc3OCc3ccccc3)cc1S2(=O)=O	48.2*	96.3	.	.	-0.3	33.3
C=C1C(=O)O[C@H]2C1CC[C@@](C)(O)C13C=CC(C)(C21)C1(C3)C(=O)O[C@@H]2C3C(C)=CCC3[C@](C)(O)C[C@H](OC(C)=O)C21 (some centres not stated)	-4.4	103.5	i	-2.8	-0.7	.
Cn1cncc1C#Cc1ccc(N2C(c3ccsc3)=Cc3ccc(F)cc3C2c2c[nH]c3ccccc23)cc1 (configuration not stated)	39.0*	.	.	.	0.0	38.6
COc1ccc(-c2nn(-c3ccccc3)cc2C(=O)NC(=S)NNC(=O)c2ccncc2)cc1	58.4*	105.8	.	4.0	-0.2	38.4
CCN(CC)S(=O)(=O)c1ccc(S(=O)(=O)N(Cc2ccccn2)Cc2ccco2)cc1	-3.7	103.2	i	-1.2	-0.6	.
O=S(=O)(NCc1ccco1)c1ccc2ccccc2c1	-2.6	84.9	i	-5.3	-0.6	.
O=C(CSc1nnc2scc(-c3ccccc3)n12)Nc1nsc(-c2ccccc2)n1	6.2	104.6	i	9.0	0.1	.
NC(=O)Nc1ccc(C(=O)OCC(=O)c2c[nH]c3ccccc23)cc1	4.4	101.1	.	.	0.2	.
COCCNC(=O)c1cc(Br)ccc1Cl	-0.5	102.9	i	-0.8	0.2	.
O=C(Nc1nc(C2C3CC4CC(C3)CC2C4)cs1)c1cc2cc([N+](=O)[O-])ccc2oc1=O (configuration not stated)	35.1*	103.9	i	5.2	-0.1	3.6
Cc1nc(N2CCN(S(=O)(=O)c3ccccc3)CC2)c2cc(-c3ccccc3)sc2n1	41.4*	107.4	i	28.9	-0.6	4.5
CSc1nsc(/C=C/Nc2cccc(Cl)c2)c1C#N	32.2*	102.5	.	6.0	0.1	-0.1
O=c1cc(CN2CCN(C/C=C/c3ccccc3)CC2)c2cc(O)c(-c3ccccc3)cc2o1	38.7*	85.8	i	-1.9	0.6	-8.6
COc1cc2nc(N3CCNCC3)nc(N)c2cc1OC	33.6*	109.6	i	8.5	-1.8	18.9

Compound activity: PubChem, several laboratories
